ChEMBL document CHEMBL2040727, “Substituted thiazoles VI. Synthesis and antitumor activity of new 2-acetamido- and 2 or 3-propanamido-thiazole analogs” (2012)

What was measured:
Type in all cases: functional
K562 = test: Growth inhibition of human K562 cells at 10 uM after 48 hrs by coulter counter analysis; settings: K562, 48 h, read-out: GI
In short: (§1)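 Single-dose NCI 60-line panel screen of test compounds. Cells grown in RPMI 1640 with 10% FBS. Compounds dissolved in DMSO, then diluted in phosphate buffer saline (final DMSO below 1%). Wells run in duplicate at 6 × 10⁴ cells/ml. Controls held PBS and DMSO at matching dilutions. Incubation 48 h at 37 °C under humidified 5% CO2. Cells diluted tenfold in saline and counted by Coulter counter. Percent growth inhibition taken from mean-graph of treated-cell growth.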

RPMI-8226 = test: Growth inhibition of human RPMI8226 cells at 10 uM after 48 hrs by coulter counter analysis; settings: RPMI-8226, 48 h, read-out: GI; in short: as §1
A498 = test: Growth inhibition of human A498 cells at 10 uM after 48 hrs by coulter counter analysis; settings: A498, 48 h, read-out: GI; in short: as §1
SF-268 = test: Growth inhibition of human SF268 cells at 10 uM after 48 hrs by coulter counter analysis; settings: SF-268, 48 h, read-out: GI; in short: as §1
NCI-H522 = test: Growth inhibition of human NCI-H522 cells at 10 uM after 48 hrs by coulter counter analysis; settings: NCI-H522, 48 h, read-out: GI; in short: as §1
TK-10 = test: Growth inhibition of human TK10 cells at 10 uM after 48 hrs by coulter counter analysis; settings: TK-10, 48 h, read-out: GI
In short: (§2)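 Single-dose screen in the NCI 60 cell line panel. Cells grown in RPMI 1640 with 10% FBS. Compounds dissolved in DMSO and diluted in phosphate buffered saline, final DMSO under 1%. Duplicate wells seeded from culture at 6 × 10⁴ cells/ml. Incubated 48 h at 37 °C, humidified, 5% CO2. Cells diluted tenfold in saline and Coulter-counted. Percent growth inhibition computed against PBS/DMSO controls.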

MDA-MB-231 = test: Growth inhibition of human MDA-MB-231 cells at 10 uM after 48 hrs by coulter counter analysis; settings: MDA-MB-231, 48 h, read-out: GI; in short: as §1
U-251 = test: Growth inhibition of human U251 cells at 10 uM after 48 hrs by coulter counter analysis; settings: U-251, 48 h, read-out: GI; in short: as §2
SK-OV-3 = test: Growth inhibition of human SKOV3 cells at 10 uM after 48 hrs by coulter counter analysis; settings: SK-OV-3, 48 h, read-out: GI; in short: as §1
DU-145 = test: Growth inhibition of human DU145 cells at 10 uM after 48 hrs by coulter counter analysis; settings: DU-145, 48 h, read-out: GI; in short: as §1
SF-295 = test: Growth inhibition of human SF295 cells at 10 uM after 48 hrs by coulter counter analysis; settings: SF-295, 48 h, read-out: GI; in short: as §1
HCT-15 = test: Growth inhibition of human HCT15 cells at 10 uM after 48 hrs by coulter counter analysis; settings: HCT-15, 48 h, read-out: GI; in short: as §1
OVCAR-5 = test: Growth inhibition of human OVCAR5 cells at 10 uM after 48 hrs by coulter counter analysis; settings: OVCAR-5, 48 h, read-out: GI; in short: as §1
NCI-H226 = test: Growth inhibition of human NCI-H226 cells at 10 uM after 48 hrs by coulter counter analysis; settings: NCI-H226, 48 h, read-out: GI; in short: as §1
UACC-257 = test: Growth inhibition of human UACC257 cells at 10 uM after 48 hrs by coulter counter analysis; settings: UACC-257, 48 h, read-out: GI; in short: as §2
A549 = test: Growth inhibition of human A549/ATCC cells at 10 uM after 48 hrs by coulter counter analysis; settings: A549, 48 h, read-out: GI; in short: as §1
UACC-62 = test: Growth inhibition of human UACC62 cells at 10 uM after 48 hrs by coulter counter analysis; settings: UACC-62, 48 h, read-out: GI; in short: as §2
SW-620 = test: Growth inhibition of human SW620 cells at 10 uM after 48 hrs by coulter counter analysis; settings: SW-620, 48 h, read-out: GI; in short: as §2
RXF 393 = test: Growth inhibition of human RXF393 cells at 10 uM after 48 hrs by coulter counter analysis; settings: RXF 393, 48 h, read-out: GI; in short: as §1
OVCAR-4 = test: Growth inhibition of human OVCAR4 cells at 10 uM after 48 hrs by coulter counter analysis; settings: OVCAR-4, 48 h, read-out: GI; in short: as §1
HOP-62 = test: Growth inhibition of human HOP62 cells at 10 uM after 48 hrs by coulter counter analysis; settings: HOP-62, 48 h, read-out: GI; in short: as §1
[1] = Growth inhibition of human Hs 578T cells at 10 uM after 48 hrs by coulter counter analysis; settings: read-out: GI; in short: as §1
SK-MEL-5 = test: Growth inhibition of human SK-MEL-5 cells at 10 uM after 48 hrs by coulter counter analysis; settings: SK-MEL-5, 48 h, read-out: GI; in short: as §1
HT-29 = test: Growth inhibition of human HT-29 cells at 10 uM after 48 hrs by coulter counter analysis; settings: HT-29, 48 h, read-out: GI; in short: as §1
UO-31 = test: Growth inhibition of human UO31 cells at 10 uM after 48 hrs by coulter counter analysis; settings: UO-31, 48 h, read-out: GI; in short: as §2
[2] = Growth inhibition of human NCI-ADR-RES cells at 10 uM after 48 hrs by coulter counter analysis; settings: read-out: GI; in short: as §1

SMILES	inhibition of growth at 10 µM (K562)	inhibition of growth at 10 µM (RPMI-8226)	inhibition of growth at 10 µM (A498)	inhibition of growth at 10 µM (SF-268)	inhibition of growth at 10 µM (NCI-H522)	inhibition of growth at 10 µM (TK-10)	inhibition of growth at 10 µM (MDA-MB-231)	inhibition of growth at 10 µM (U-251)	inhibition of growth at 10 µM (SK-OV-3)	inhibition of growth at 10 µM (DU-145)	inhibition of growth at 10 µM (SF-295)	inhibition of growth at 10 µM (HCT-15)	inhibition of growth at 10 µM (OVCAR-5)	inhibition of growth at 10 µM (NCI-H226)	inhibition of growth at 10 µM (UACC-257)	inhibition of growth at 10 µM (A549)	inhibition of growth at 10 µM (UACC-62)	inhibition of growth at 10 µM (SW-620)	inhibition of growth at 10 µM (RXF 393)	inhibition of growth at 10 µM (OVCAR-4)	also measured
Cc1csc(NC(=O)C(C)N2CCN(c3ccccc3)CC2)n1 (stereo not given)	< 10%	< 10%	< 10%	< 10%	< 10%	< 10%	< 10%	< 10%	< 10%	< 10%	< 10%	< 10%	< 10%	11.7%	< 10%	< 10%	< 10%	< 10%	< 10%	< 10%	inhibition of growth at 10 µM (HOP-62): < 10%; inhibition of growth at 10 µM [1]: < 10%; inhibition of growth at 10 µM (SK-MEL-5): < 10%; inhibition of growth at 10 µM (HT-29): < 10%; inhibition of growth at 10 µM (UO-31): 17.9%; inhibition of growth at 10 µM [2]: < 10%
CCOC(=O)c1sc(NC(=O)C(C)N(CC)CC)nc1C (stereo not given)	< 10%	< 10%	< 10%	< 10%	< 10%	< 10%	< 10%	< 10%	< 10%	< 10%	< 10%	< 10%	< 10%	< 10%	< 10%	< 10%	< 10%	< 10%	< 10%	< 10%	inhibition of growth at 10 µM (HOP-62): < 10%; inhibition of growth at 10 µM [1]: < 10%; inhibition of growth at 10 µM (SK-MEL-5): < 10%; inhibition of growth at 10 µM (HT-29): < 10%; inhibition of growth at 10 µM (UO-31): < 10%; inhibition of growth at 10 µM [2]: < 10%
CCOC(=O)c1sc(NC(=O)C(C)N2CCCCC2)nc1C (stereo not given)	< 10%	< 10%	< 10%	< 10%	< 10%	< 10%	< 10%	< 10%	< 10%	< 10%	< 10%	< 10%	< 10%	< 10%	< 10%	< 10%	< 10%	< 10%	< 10%	< 10%	inhibition of growth at 10 µM (HOP-62): < 10%; inhibition of growth at 10 µM [1]: < 10%; inhibition of growth at 10 µM (SK-MEL-5): < 10%; inhibition of growth at 10 µM (HT-29): < 10%; inhibition of growth at 10 µM (UO-31): 13.4%; inhibition of growth at 10 µM [2]: < 10%
CCOC(=O)c1sc(NC(=O)C(C)N2CCOCC2)nc1C (stereo not given)	< 10%	< 10%	< 10%	< 10%	< 10%	< 10%	< 10%	< 10%	< 10%	< 10%	< 10%	< 10%	< 10%	< 10%	< 10%	< 10%	< 10%	< 10%	< 10%	< 10%	inhibition of growth at 10 µM (HOP-62): < 10%; inhibition of growth at 10 µM [1]: < 10%; inhibition of growth at 10 µM (SK-MEL-5): < 10%; inhibition of growth at 10 µM (HT-29): < 10%; inhibition of growth at 10 µM (UO-31): 14.2%; inhibition of growth at 10 µM [2]: < 10%
CCOC(=O)c1sc(NC(=O)C(C)N2CCN(C)CC2)nc1C (stereo not given)	< 10%	< 10%	< 10%	< 10%	< 10%	< 10%	< 10%	< 10%	< 10%	< 10%	< 10%	< 10%	< 10%	< 10%	< 10%	< 10%	< 10%	< 10%	< 10%	< 10%	inhibition of growth at 10 µM (HOP-62): < 10%; inhibition of growth at 10 µM [1]: < 10%; inhibition of growth at 10 µM (SK-MEL-5): < 10%; inhibition of growth at 10 µM (HT-29): < 10%; inhibition of growth at 10 µM (UO-31): 13.1%; inhibition of growth at 10 µM [2]: < 10%
